Test results reported in ChEMBL document CHEMBL2062375, “Discovery of an orally efficacious inhibitor of anaplastic lymphoma kinase” (J Med Chem, 2012).
pIC50: −log10 of the molar value.

How the values were obtained:
[1] = Half life in SCID mouse at 1 mg/kg, iv; format: ADME, organism-based; set-up: dose 1 mg/kg, route intravenous; conditions: in vivo
Procedure, shortened: (§1)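 Mouse PK. IV via the lateral tail vein in 3% DMSO/30% Solutol/67% PBS, or oral gavage in 100% PEG400, 100 μL dose volume, after an overnight fast. Trunk blood was taken from three mice per time point over 6 h. Plasma was acetonitrile-precipitated and analysed by LC-MS/MS. Parameters were derived noncompartmentally.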

[2] = Plasma clearance in SCID mouse at 1 mg/kg, iv; format: ADME, organism-based; set-up: dose 1 mg/kg, route intravenous
Procedure, shortened: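 Mouse IV PK: lateral tail vein dosing, 100 μL in 3% DMSO/30% Solutol/67% PBS; trunk blood from three mice per time point over 6 h. Plasma precipitated with acetonitrile, drug quantified by LCMS/MS against internal standard; noncompartmental analysis.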

[3] = AUC in SCID mouse at 1 mg/kg, iv; format: ADME, organism-based; set-up: dose 1 mg/kg, route intravenous; conditions: plasma; procedure, shortened: as §1
[4] = Plasma clearance in Sprague-Dawley rat at 1 mg/kg, iv; format: ADME, organism-based; set-up: dose 1 mg/kg, route intravenous
Procedure, shortened: (§2)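 IV PK: rats via lateral tail vein (1 mL/kg; 3% DMSO/30% Solutol/67% PBS), serial tail-vein blood over 6 h. Dogs and monkeys via saphenous vein (0.5 mL/kg in 40% HPβCD), femoral-vein blood over 24 h. Acetonitrile protein precipitation, LCMS/MS; noncompartmental parameters from individual animals, n = 3, mean ± SEM.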

[5] = Volume of distribution in Sprague-Dawley rat at 1 mg/kg, iv; format: ADME, organism-based; set-up: dose 1 mg/kg, route intravenous; conditions: in vivo; procedure, shortened: as §2
[6] = Plasma clearance in cynomolgus monkey at 1 mg/kg, iv; format: ADME, organism-based, Macaca fascicularis; set-up: dose 1 mg/kg, route intravenous; procedure, shortened: as §2
[7] = Volume of distribution in cynomolgus monkey at 1 mg/kg, iv; format: ADME, organism-based, Macaca fascicularis; set-up: dose 1 mg/kg, route intravenous; conditions: in vivo; procedure, shortened: as §2
[8] = AUC in cynomolgus monkey at 1 mg/kg, iv; format: ADME, organism-based, Macaca fascicularis; set-up: dose 1 mg/kg, route intravenous; conditions: plasma
Procedure, shortened: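 Dog and monkey PK. IV 0.5 mL/kg in 40% HPβCD via the saphenous vein. Oral dosing was 1 mL/kg by gavage in dogs and 2 mL/kg by nasogastric tube in monkeys, after an overnight fast. Serial femoral-vein blood was taken into heparin over 24 h. Plasma was acetonitrile-precipitated and analysed by LC-MS/MS. Parameters were noncompartmental, n = 3, mean ± SEM.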

[9] = Tmax in SCID mouse at 10 mg/kg, po; format: ADME, organism-based; set-up: dose 10 mg/kg, route oral; conditions: in vivo
Procedure, shortened: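 Mouse oral PK: overnight fast, gavage of 100 μL in 100% PEG400; trunk blood from three mice per time point over 6 h; plasma acetonitrile-precipitated and analysed by LCMS/MS, noncompartmental parameters.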

[10] = AUC in SCID mouse at 10 mg/kg, po; format: ADME, organism-based; set-up: dose 10 mg/kg, route oral; conditions: plasma; procedure, shortened: as §1
[11] = Half life in CD-1 mouse at 10 mg/kg, po; format: ADME, organism-based; set-up: dose 10 mg/kg, route oral; conditions: in vivo; procedure, shortened: as §1
[12] = AUC in Sprague-Dawley rat at 10 mg/kg, po; format: ADME, organism-based; set-up: dose 10 mg/kg, route oral; conditions: plasma
Procedure, shortened: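 Rat PK. IV via the lateral tail vein, 1 mL/kg in 3% DMSO/30% Solutol/67% PBS, or oral gavage at 5 mL/kg in 40% HPβCD, after an overnight fast. Serial tail-vein blood was taken into heparin over 6 h. Plasma was acetonitrile-precipitated and analysed by LC-MS/MS. Parameters were noncompartmental, n = 3, mean ± SEM.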

[13] = Tmax in Beagle dog at 10 mg/kg, po; format: ADME, organism-based, Canis lupus familiaris; set-up: dose 10 mg/kg, route oral; conditions: in vivo
Procedure, shortened: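 PK: overnight-fasted animals. Rat oral gavage 5 mL/kg in 40% HPβCD, serial tail-vein blood over 6 h. Dog oral gavage 1 mL/kg, monkey nasogastric 2 mL/kg, femoral-vein blood over 24 h. Plasma protein-precipitated with acetonitrile, LCMS/MS with internal standard; noncompartmental analysis, individual animals n = 3, mean ± SEM.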

[14] = AUC (0 to 12 hrs) in rat 10 mg/kg, po; format: ADME, organism-based; set-up: time < 12 hr, dose 10 mg/kg, route oral; conditions: plasma
Procedure, shortened: (§3)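 Rat oral dose escalation at 10, 30, 55 and 100 mg/kg. Gavage at 5 mL/kg in 40% HPβCD after an overnight fast. Serial tail-vein blood was drawn into heparinized tubes. Plasma was protein-precipitated with acetonitrile and assayed by LC-MS/MS. Cmax and AUC0–12 were derived noncompartmentally; n = 2 at 10 mg/kg.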

[15] = AUC (0 to 12 hrs) in rat 55 mg/kg, po; format: ADME, organism-based; set-up: time < 12 hr, dose 55 mg/kg, route oral; conditions: plasma; procedure, shortened: as §3
[16] = Plasma concentration in SCID mouse xenografted with human KARPAS299 cells expressing NPM-ALK at 30 mg/kg, po after 2 hrs by LC-MS/MS analysis; format: ADME, organism-based, KARPAS-299; set-up: dose 30 mg/kg, route oral
Procedure, shortened: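 Pharmacodynamic study: SCID mice bearing subcutaneous Karpas-299 xenografts given single 30 mg/kg oral dose; plasma drug levels measured by LCMS/MS, reported as mean ± SEM.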

[17] = Drug level in SCID/beige mouse tumor xenografted with human KARPAS299 cells expressing NPM-ALK at 30 mg/kg, po bid after 2 hrs post last dose by LC-MS/MS analysis; format: ADME, organism-based, Neoplasm, KARPAS-299; set-up: dose 30 mg/kg, route oral; conditions: read-out: Drug uptake
Procedure, shortened: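 Female SCID/beige mice, 6–8 weeks old, implanted sc in the left flank with exponentially growing Karpas-299 cells. At about 600 mm³ tumours, mice were randomized (8–10/group) and given PEG400 vehicle or compound orally b.i.d., 100 μL, for 12 days. Tumour volume (0.5236LW(L+W)/2) and body weight were recorded every 2–3 days; Mann–Whitney test. Plasma and tumour levels were measured by LC-MS/MS 2 h after the final dose, mean ± SEM.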

Mus musculus = assay: Toxicity in SCID mouse xenografted with human KARPAS299 cells expressing NPM-ALK assessed as overt toxicity at 10 to 30 mg/kg, po bid; format: organism-based, KARPAS-299; set-up: dose 10-30 mg/kg, route oral; conditions: in vivo
Procedure, shortened: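 Female SCID/beige mice (6–8 weeks), Karpas-299 cells implanted sc in left flank; at ~600 mm³ randomized (8–10/group), dosed orally in PEG400, 100 μL, b.i.d. for 12 days. Body weight every 2–3 days; plasma and tumor sampled 2 h after final dose, drug by LCMS/MS; Mann–Whitney rank sum statistics.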

Activated CDC42 kinase 1 = Activated CDC42 kinase 1 (Homo sapiens, UniProt Q07912); assay: Inhibition of human ACK1
Activated CDC42 kinase 1, sequence (Q07912 whole entry): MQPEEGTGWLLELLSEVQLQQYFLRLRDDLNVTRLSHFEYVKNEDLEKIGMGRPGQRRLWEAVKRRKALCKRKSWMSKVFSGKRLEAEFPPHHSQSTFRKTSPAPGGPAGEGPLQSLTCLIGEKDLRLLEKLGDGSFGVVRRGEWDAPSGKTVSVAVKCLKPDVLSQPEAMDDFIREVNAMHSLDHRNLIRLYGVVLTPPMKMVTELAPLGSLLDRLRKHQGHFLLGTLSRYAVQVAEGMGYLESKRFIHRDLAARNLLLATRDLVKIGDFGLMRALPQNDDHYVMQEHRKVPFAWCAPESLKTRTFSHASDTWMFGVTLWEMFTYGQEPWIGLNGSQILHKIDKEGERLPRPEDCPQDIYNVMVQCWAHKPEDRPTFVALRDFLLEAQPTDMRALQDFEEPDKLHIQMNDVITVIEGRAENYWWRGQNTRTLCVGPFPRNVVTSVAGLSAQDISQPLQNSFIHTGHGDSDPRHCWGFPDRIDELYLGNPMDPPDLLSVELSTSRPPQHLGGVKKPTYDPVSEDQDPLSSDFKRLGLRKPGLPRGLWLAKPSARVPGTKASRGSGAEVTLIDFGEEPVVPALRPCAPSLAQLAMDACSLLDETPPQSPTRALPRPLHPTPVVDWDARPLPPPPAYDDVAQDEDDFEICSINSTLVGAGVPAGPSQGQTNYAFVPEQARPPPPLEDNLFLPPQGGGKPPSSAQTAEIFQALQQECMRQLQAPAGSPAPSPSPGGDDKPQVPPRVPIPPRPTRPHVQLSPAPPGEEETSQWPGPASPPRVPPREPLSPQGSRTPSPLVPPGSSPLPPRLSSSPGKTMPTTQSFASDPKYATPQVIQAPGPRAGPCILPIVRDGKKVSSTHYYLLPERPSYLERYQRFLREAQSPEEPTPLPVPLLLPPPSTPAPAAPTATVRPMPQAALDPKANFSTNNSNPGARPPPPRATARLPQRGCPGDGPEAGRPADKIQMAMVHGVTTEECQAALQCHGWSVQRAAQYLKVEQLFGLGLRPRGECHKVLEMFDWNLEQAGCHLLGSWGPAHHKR

[18] = biological target: T1, Serine/threonine-protein kinase Chk2 (Homo sapiens, UniProt O96017); assay: Inhibition of human CHK2
T1 sequence (O96017 whole entry): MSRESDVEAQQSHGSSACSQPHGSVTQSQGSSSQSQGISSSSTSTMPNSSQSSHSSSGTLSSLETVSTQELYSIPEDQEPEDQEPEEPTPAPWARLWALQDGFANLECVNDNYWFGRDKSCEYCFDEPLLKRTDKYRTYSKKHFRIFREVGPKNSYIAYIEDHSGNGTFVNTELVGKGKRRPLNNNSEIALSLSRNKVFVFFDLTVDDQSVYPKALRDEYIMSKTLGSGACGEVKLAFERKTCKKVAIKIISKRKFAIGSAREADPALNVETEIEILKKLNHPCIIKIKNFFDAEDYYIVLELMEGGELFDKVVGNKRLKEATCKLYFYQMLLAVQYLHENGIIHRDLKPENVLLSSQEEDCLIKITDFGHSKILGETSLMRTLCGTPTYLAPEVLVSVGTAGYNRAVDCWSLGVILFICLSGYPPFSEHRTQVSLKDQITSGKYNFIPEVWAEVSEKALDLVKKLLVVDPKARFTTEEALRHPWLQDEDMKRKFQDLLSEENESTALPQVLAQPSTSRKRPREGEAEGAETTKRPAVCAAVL
Procedure, shortened: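 Commercial activity-assay panel of 259 kinases. Each kinase was first screened at 1 μM, and those inhibited by ≥90% went on to full IC50 determination.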

[19] = biological target: Tyrosine-protein kinase Fes/Fps (Homo sapiens, UniProt P07332); assay: Inhibition of human Fes
Tyrosine-protein kinase Fes/Fps, sequence (P07332 whole entry): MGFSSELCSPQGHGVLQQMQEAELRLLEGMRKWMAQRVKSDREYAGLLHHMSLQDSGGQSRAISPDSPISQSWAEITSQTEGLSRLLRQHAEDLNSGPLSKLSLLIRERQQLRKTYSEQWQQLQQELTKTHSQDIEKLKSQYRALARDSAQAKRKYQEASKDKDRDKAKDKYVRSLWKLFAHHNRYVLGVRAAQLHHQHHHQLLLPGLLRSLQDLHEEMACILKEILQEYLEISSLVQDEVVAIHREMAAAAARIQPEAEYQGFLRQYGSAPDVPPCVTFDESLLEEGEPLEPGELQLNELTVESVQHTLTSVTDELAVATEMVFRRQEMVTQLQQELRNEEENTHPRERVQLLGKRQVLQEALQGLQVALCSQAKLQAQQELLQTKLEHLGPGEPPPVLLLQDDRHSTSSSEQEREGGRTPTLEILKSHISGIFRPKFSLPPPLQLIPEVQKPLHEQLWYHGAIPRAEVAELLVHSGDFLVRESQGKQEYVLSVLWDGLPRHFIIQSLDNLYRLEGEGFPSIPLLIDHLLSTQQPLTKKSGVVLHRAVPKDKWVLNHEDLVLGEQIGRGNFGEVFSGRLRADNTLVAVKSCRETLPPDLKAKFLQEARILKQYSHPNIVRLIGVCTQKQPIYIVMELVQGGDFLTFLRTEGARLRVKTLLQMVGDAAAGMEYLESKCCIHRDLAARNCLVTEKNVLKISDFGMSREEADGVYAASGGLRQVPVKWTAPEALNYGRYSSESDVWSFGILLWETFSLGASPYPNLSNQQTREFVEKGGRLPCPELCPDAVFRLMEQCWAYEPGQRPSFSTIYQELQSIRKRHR
Procedure, shortened: (§4)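 Millipore KinaseProfiler activity assays on a 259-kinase panel; kinases inhibited by ≥90% at 1 μM then taken to full IC50 determination.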

[20] = biological target: Ribosomal protein S6 kinase alpha-3 (Homo sapiens, UniProt P51812); assay: Inhibition of human Rsk2; procedure, shortened: as §4
Ribosomal protein S6 kinase alpha-3, sequence (P51812 whole entry): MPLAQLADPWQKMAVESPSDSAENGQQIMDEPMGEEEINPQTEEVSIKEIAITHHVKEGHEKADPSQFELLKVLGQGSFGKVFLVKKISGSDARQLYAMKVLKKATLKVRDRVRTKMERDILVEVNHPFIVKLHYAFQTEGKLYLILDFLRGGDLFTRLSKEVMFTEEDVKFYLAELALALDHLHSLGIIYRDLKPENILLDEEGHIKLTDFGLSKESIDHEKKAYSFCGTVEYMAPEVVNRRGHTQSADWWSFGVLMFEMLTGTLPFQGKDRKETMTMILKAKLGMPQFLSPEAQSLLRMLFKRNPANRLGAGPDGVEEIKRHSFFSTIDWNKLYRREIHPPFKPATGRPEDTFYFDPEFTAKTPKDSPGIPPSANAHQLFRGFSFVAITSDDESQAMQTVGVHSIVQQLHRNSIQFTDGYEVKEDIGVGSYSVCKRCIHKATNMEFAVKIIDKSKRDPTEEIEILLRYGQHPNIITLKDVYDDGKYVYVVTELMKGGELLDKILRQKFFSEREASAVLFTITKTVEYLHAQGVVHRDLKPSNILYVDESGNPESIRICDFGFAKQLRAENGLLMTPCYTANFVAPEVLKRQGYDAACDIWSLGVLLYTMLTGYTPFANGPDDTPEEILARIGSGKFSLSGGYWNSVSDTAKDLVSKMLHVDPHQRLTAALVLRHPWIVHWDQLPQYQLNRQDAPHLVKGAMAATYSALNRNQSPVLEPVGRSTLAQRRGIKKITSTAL

[21] = biological target: Ribosomal protein S6 kinase alpha-6 (Homo sapiens, UniProt Q9UK32); assay: Inhibition of human Rsk4; procedure, shortened: as §4
[22] = biological target: Ribosomal protein S6 kinase alpha-1 (Homo sapiens, UniProt Q15418); conditions: 1 uM
Ribosomal protein S6 kinase alpha-1, sequence (Q15418 whole entry): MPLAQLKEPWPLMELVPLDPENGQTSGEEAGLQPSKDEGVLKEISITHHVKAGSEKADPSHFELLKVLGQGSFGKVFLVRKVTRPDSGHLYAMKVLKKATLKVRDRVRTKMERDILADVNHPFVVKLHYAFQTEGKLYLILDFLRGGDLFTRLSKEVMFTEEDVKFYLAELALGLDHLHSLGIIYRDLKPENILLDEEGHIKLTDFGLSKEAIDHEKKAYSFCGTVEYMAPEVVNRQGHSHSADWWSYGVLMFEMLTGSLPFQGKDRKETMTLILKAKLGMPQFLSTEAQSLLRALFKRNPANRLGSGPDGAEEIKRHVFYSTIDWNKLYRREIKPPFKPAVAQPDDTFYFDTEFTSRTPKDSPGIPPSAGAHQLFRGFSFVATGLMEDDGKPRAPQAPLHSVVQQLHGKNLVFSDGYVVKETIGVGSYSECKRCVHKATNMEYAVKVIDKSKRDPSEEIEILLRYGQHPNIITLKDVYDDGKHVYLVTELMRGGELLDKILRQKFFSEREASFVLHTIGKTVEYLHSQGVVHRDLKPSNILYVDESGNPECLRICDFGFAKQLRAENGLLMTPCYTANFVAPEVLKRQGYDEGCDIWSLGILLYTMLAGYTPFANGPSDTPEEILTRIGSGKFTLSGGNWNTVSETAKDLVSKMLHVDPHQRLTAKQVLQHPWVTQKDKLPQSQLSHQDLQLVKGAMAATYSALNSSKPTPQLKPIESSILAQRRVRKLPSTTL

[23] = biological target: NUAK family SNF1-like kinase 1 (Homo sapiens) (UniProt O60285); conditions: 1 uM
NUAK family SNF1-like kinase 1 (Homo sapiens), sequence (O60285 whole entry): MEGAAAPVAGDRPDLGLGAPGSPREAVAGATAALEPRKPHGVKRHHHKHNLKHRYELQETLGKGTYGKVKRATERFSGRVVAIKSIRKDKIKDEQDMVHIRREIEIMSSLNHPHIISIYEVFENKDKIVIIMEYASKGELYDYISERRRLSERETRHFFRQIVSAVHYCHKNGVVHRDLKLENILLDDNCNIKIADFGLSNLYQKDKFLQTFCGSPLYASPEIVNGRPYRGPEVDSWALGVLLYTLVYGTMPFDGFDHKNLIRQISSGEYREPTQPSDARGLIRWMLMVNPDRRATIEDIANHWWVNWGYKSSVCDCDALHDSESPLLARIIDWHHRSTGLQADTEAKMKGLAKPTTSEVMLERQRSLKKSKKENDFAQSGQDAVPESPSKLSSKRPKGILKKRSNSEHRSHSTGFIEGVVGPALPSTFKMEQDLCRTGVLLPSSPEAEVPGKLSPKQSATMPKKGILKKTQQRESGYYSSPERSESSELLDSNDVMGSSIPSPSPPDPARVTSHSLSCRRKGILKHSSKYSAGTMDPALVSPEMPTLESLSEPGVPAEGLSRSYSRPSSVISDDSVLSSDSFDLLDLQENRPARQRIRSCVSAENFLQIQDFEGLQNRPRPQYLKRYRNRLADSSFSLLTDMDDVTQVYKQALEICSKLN

[24] = biological target: T1, Serine/threonine-protein kinase Chk2; conditions: 1 uM
Focal adhesion kinase 1 = Focal adhesion kinase 1 (Homo sapiens, UniProt Q05397); conditions: 1 uM
[25] = biological target: Mitogen-activated protein kinase 8 (Homo sapiens, UniProt P45983); conditions: 1 uM
Mitogen-activated protein kinase 8, sequence (P45983 whole entry): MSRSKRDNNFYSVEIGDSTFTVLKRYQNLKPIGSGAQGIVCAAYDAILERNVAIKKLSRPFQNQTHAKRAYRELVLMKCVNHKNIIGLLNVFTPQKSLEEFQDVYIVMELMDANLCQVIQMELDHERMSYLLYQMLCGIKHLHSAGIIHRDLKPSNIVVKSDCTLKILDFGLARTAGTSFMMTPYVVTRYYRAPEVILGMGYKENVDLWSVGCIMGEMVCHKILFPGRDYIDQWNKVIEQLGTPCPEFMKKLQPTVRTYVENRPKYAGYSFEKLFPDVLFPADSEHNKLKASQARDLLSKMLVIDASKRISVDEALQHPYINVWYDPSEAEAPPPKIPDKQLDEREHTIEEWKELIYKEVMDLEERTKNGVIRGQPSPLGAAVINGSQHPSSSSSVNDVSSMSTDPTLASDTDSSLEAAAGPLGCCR

- half-life [1]: 1.8 h
- clearance [2]: 6 mL/min/kg
- AUC [3]: 3020 ng·h/mL
- clearance [4]: 17 mL/min/kg
- Vd [5]: 1.3 L/kg
- clearance [6]: 28 mL/min/kg
- Vd [7]: 2.9 L/kg
- AUC [8]: 615 ng·h/mL
- Tmax [9]: 1 h
- AUC [10]: 21400 ng·h/mL
- half-life [11]: 2.3 h
- AUC [12]: 4830 ng·h/mL
- Tmax [13]: 0.8 h
- AUC(0-t) at 12 h [14]: 2570 ng·h/mL
- AUC(0-t) at 12 h [15]: 24100 ng·h/mL
- concentration at 2 h [16]: 4180 ng/mL
- concentration at 2 h [17]: 4040 ng/g
- pIC50 (Activated CDC42 kinase 1): 7.39
- pIC50 [18]: 7.54
- pIC50 [19]: 7.00
- pIC50 [20]: 7.89
- pIC50 [21]: 7.72
- inhibition [22]: > 90%
- inhibition [23]: > 90%
- inhibition [24]: > 90%
- inhibition (Focal adhesion kinase 1): > 90%
- inhibition [25]: > 90%
Compound: COc1c(Nc2ncc(Cl)c(N[C@H]3[C@@H](C(N)=O)[C@@H]4C=C[C@H]3C4)n2)ccc2c1CC[C@@H](N1CCOCC1)CC2
- Activity (Mus musculus): Non-toxic
